Data published in ChEMBL document CHEMBL2163190, “Synthesis and evaluation of substituted chroman-4-one and chromone derivatives as sirtuin 2-selective inhibitors” (J Med Chem, 2012).
Calls of active or inactive are those of the source. The rule behind the calls is not given here.

Key:
[1] = molecular target: T1, NAD-dependent protein deacetylase sirtuin-3, mitochondrial (Homo sapiens) (UniProt Q9NTG7); assay: Inhibition of recombinant His-tagged SIRT3 preincubated at 200 uM for 5 mins measured after 1hr by Fluor de Lys-based fluorescence assay
T1 sequence (whole entry): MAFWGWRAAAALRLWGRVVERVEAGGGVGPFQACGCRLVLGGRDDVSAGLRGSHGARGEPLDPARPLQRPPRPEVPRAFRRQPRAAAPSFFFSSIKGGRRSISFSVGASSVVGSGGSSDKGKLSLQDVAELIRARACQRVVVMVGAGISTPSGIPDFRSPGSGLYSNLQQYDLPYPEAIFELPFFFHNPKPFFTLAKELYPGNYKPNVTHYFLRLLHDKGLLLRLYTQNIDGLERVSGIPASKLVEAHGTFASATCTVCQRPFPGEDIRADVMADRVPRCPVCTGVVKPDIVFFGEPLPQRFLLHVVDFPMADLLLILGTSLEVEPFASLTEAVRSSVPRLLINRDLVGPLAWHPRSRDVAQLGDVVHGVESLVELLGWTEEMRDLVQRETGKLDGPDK
Procedure, shortened: (§1)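 Fluor de Lys assay with compound at 200 μM in DMSO. […] Substrate was used at 0.7 Km and NAD+ at 0.9 Km. Preincubated 5 min at RT, then enzyme for 1 h at 37 °C, then developer/nicotinamide for 45 min at 37 °C. Read at ex 355/em 460 nm.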

[2] = molecular target: T2, NAD-dependent protein deacetylase sirtuin-1 (Homo sapiens) (UniProt Q96EB6); assay: Inhibition of recombinant GST-tagged SIRT1 preincubated at 200 uM for 5 mins measured after 1hr by Fluor de Lys-based fluorescence assay; procedure, shortened: as §1
T2 sequence (whole entry): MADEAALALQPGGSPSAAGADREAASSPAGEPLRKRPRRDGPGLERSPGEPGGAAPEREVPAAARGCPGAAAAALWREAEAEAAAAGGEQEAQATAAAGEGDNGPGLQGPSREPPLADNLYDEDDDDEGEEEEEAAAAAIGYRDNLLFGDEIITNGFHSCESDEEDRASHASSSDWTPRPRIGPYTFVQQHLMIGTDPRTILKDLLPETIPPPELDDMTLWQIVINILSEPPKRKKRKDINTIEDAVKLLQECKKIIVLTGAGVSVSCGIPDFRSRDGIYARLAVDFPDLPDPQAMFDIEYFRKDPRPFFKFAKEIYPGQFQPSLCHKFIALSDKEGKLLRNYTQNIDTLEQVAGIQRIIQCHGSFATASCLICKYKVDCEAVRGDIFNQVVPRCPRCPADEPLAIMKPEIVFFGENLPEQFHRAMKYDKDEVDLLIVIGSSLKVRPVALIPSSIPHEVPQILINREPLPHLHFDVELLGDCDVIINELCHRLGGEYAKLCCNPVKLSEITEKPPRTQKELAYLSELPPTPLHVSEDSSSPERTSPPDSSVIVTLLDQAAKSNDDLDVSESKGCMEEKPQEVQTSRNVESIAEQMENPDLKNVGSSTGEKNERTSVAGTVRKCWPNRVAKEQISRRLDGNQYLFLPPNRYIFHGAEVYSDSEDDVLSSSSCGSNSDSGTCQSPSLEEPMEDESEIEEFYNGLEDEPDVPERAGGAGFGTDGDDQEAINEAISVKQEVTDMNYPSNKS

[3] = molecular target: T3, NAD-dependent protein deacetylase sirtuin-2 (Homo sapiens) (UniProt Q8IXJ6); assay: Inhibition of human recombinant GST-tagged SIRT2 preincubated at 200 uM for 5 mins measured after 1 hr by Fluor de Lys-based fluorescence assay
T3 sequence (whole entry): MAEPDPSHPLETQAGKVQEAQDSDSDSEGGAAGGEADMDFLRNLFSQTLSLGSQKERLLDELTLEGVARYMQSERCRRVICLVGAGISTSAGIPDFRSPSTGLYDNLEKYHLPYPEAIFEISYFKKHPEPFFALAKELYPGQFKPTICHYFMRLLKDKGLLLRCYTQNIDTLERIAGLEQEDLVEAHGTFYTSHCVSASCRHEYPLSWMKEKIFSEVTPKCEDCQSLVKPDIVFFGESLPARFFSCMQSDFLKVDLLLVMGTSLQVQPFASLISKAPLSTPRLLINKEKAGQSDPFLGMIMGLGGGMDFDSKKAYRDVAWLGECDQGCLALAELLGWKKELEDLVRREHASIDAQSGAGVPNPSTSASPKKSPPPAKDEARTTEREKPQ
Procedure, shortened: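 GST-SIRT2 assay with Fluor de Lys KI179 substrate at 0.7 Km (Km 198 μM) and NAD+ at 0.9 Km (Km 547 μM), in HDAC buffer with 1 mg/mL BSA. Substrate, NAD+ and compound (200 μM, DMSO) were preincubated 5 min at RT, then enzyme added for 1 h at 37 °C. Developer plus nicotinamide (2 mM) was added for 45 min at 37 °C. Read at ex 355/em 460 nm; n = 3, SD.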

[4] = molecular target: T4, NAD-dependent protein deacetylase sirtuin-2 (Homo sapiens, UniProt Q8IXJ6); assay: Inhibition of human recombinant GST-tagged SIRT2 preincubated for 5 mins measured after 1 hr by Fluor de Lys-based fluorescence assay
T4 sequence (Q8IXJ6 whole entry): T3 sequence (whole entry)
Procedure, shortened: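 Fluorogenic GST-SIRT2 assay using KI179 at 0.7 Km and NAD+ at 0.9 Km, in BSA-supplemented HDAC buffer. Compound, substrate and NAD+ were preincubated 5 min at RT, then enzyme added for 1 h at 37 °C, followed by developer/nicotinamide for 45 min at 37 °C. Fluorescence read at 355/460 nm.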

[5] = molecular target: T3, NAD-dependent protein deacetylase sirtuin-2 (Homo sapiens); assay: Inhibition of SIRT2 using RSTGGK(Ac)APRKQ as substrate assessed as inhibition of [14C]nicotinamide release at 200 uM after 1h by TLC
Procedure, shortened: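 Recombinant GST-SIRT2 started the reaction with [carbonyl-14C]NAD+ (43.2 nCi) and acetylated peptide RSTGGK(Ac)APRKQ (196 μM). Buffer was HDAC assay buffer plus 1 mg/mL BSA, with compound at 200 μM final in DMSO. Incubated 1 h at 37 °C. The whole mixture was run on silica TLC in ethanol/2.5 M ammonium acetate (80:20), exposed overnight to X-ray film, and [14C]nicotinamide quantified by densitometry.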

[6] = molecular target: T3, NAD-dependent protein deacetylase sirtuin-2 (Homo sapiens); assay: Inhibition of human SIRT2 assessed as inhibition of deacetylation of rat stem cell acetylated alpha-tubulin at 200 uM after 30 to 60 mins by Western blot analysis
Procedure, shortened: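 Acetylated α-tubulin (0.5 μg) isolated from rat stem cells was incubated with recombinant GST-SIRT2, NAD+ (500 μM) and compound (200 μM final, DMSO vehicle) in SIRT assay buffer for 30 or 60 min at 37 °C. Samples were resolved on 10% SDS-PAGE and blotted to nitrocellulose. Probed with anti-acetylated tubulin mAb 6-11B-1 (1:8000, 2 h, RT), then HRP anti-mouse secondary (1:50000, 2 h).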

Row | Compound | inhibition [1] [%] | inhibition [2] [%] | inhibition [3] [%] | IC50 [4] [µM] | inhibition [5] [%] | inhibition [6]
1 | CCCCCc1cc(=O)c2cc(Cl)cc(Br)c2o1 | < 10 | < 10 | 82 | 5.5 |  | 
2 | CCCCC[C@@H]1CC(=O)c2cc(Cl)cc(Br)c2O1 | < 10 | < 10 | 70 | 4.5 |  | 
3 | CCCCC[C@H]1CC(=O)c2cc(Cl)cc(Br)c2O1 | < 10 | < 10 | 91 | 1.5 |  | 
4 | CCCCCC1C=Cc2cc(Cl)cc(Br)c2O1 (centres undefined) |  |  | 38 |  |  | 
5 | CCCCCC1CCc2cc(Cl)cc(Br)c2O1 (centres undefined) |  |  | 38 |  |  | 
6 | O=c1cc(-c2ccccc2)oc2c(Br)cc(Cl)cc12 |  |  | 20 |  |  | 
7 | CCCCCC1CC(O)c2cc(Cl)cc(Br)c2O1 (mixture of isomers) |  |  | 31 |  |  | 
8 | CCCC1CC(=O)c2cc(Cl)cc(Br)c2O1 (racemic) | < 10 | < 10 | 76 | 10.6 |  | 
9 | O=C1CC(CCc2ccccc2)Oc2c(Br)cc(Cl)cc21 (racemic) | 16 | < 10 | 81 | 6.8 |  | 
10 | CCCCCC1CC(=O)c2cc(Cl)cc(Br)c2O1 (racemic) | < 10 | < 10 | 88 | 4.3 | 66 | Active
11 | CCCCCC1CC(=O)c2cc(Br)cc(Br)c2O1 (racemic) | < 10 | < 10 | 92 | 1.5 |  | 
12 | CCCCCC1CC(=O)c2cc(C)cc(C)c2O1 (racemic) | < 10 | < 10 | 83 | 6.2 |  | 
13 | CC(C)C1CC(=O)c2cc(Cl)cc(Br)c2O1 (racemic) |  |  | 52 |  |  | 
14 | CCCCCC1CC(=O)c2cc(Cl)ccc2O1 (racemic) |  |  | 55 |  |  | 
15 | CCCCCC1CC(=O)c2cc(F)cc(F)c2O1 (racemic) |  |  | 30 |  |  | 
16 | CCCCCC1CC(=O)c2cc(OC)ccc2O1 (racemic) |  |  | 20 |  |  | 
17 | CCCCCC1CC(=O)c2cc([N+](=O)[O-])ccc2O1 (racemic) |  |  | 58 |  |  | 
18 | CCCCCC1CC(=O)c2ccc(F)cc2O1 (racemic) |  |  | 18 |  |  | 
19 | CCCCCC1CC(=O)c2cccc(Br)c2O1 (racemic) |  |  | 28 |  |  | 
20 | CCCCCC1CC(=O)c2ccccc2O1 (racemic) |  |  | 4.9 |  |  | 
21 | CCCCCCCC1CC(=O)c2cc(Cl)cc(Br)c2O1 (racemic) |  |  | 57 |  |  | 
22 | Cc1ccc(S(=O)(=O)n2cc(CCC3CC(=O)c4cc(Cl)cc(Br)c4O3)c3ccccc32)cc1 (racemic) |  |  | 27 |  |  | 
23 | O=C1CC(CCc2c[nH]c3ccccc23)Oc2c(Br)cc(Cl)cc21 (racemic) |  |  | 53 |  |  | 
